Test results from ChEMBL document CHEMBL4680111, “Target Validation and Identification of Novel Boronate Inhibitors of the Plasmodium falciparum Proteasome” (J Med Chem, 2018).
Active and inactive are the calls of the source. No cut-off for these calls is given here.

What was measured:
[1] = Inhibition of Plasmodium falciparum 20S proteasome beta 1 subunit caspase-like activity using fluorogenic peptide Ac-nLPnLD-AMC as substrate in presence of PA28alpha incubated for 1 to 2 hrs by fluorescence microplate reader assay
[2] = Inhibition of Plasmodium falciparum 20S proteasome beta 5 subunit chymotrypsin-like activity using fluorogenic peptide Ac-WLA-AMC as substrate in presence of PA28alpha incubated for 1 to 2 hrs by fluorescence microplate reader assay
[3] = Inhibition of Plasmodium falciparum 20S proteasome beta 2 subunit trypsin-like activity using fluorogenic peptide Ac-WLR-AMC as substrate in presence of PA28alpha incubated for 1 to 2 hrs by fluorescence microplate reader assay
[4] = Selectivity index, ratio of LD50 for cytotoxicity against human HepG2 cells to LD50 for antiplasmodial activity against Plasmodium falciparum 3D7 sorbitol-treated ring stage; assay type: toxicity, cell-based; details: read-out: Selectivity Index
[5] = biological target: T1, Proteasome Macropain subunit MB1 (Homo sapiens, UniProt P28074); assay: Inhibition of human 20S constitutive proteasome beta 5 subunit chymotrypsin-like activity using fluorogenic peptide Ac-WLA-AMC as substrate in presence of PA28alpha incubated for 1 to 2 hrs by fluorescence microplate reader assay
T1 sequence (P28074 whole entry): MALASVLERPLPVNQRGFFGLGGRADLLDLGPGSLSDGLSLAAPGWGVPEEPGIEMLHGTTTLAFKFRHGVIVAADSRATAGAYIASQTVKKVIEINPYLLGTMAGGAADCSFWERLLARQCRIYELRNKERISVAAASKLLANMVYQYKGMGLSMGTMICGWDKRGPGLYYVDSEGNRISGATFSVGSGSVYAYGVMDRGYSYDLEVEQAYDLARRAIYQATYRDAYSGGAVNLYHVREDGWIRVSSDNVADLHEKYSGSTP

[6] = biological target: T2, Proteasome subunit beta type-6 (Homo sapiens, UniProt P28072); assay: Inhibition of human 20S constitutive proteasome beta 1 subunit caspase-like activity using fluorogenic peptide Ac-nLPnLD-AMC as substrate in presence of PA28alpha incubated for 1 to 2 hrs by fluorescence microplate reader assay
T2 sequence (P28072 whole entry): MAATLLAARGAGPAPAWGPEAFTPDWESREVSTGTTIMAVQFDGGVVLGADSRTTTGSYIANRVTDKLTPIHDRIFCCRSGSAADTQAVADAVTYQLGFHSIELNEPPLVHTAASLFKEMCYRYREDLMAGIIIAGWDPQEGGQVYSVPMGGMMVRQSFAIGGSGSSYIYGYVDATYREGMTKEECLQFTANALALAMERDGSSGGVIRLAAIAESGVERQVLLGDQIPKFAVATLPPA

[7] = biological target: T3, Proteasome subunit beta type-9 (Homo sapiens, UniProt P28065); assay: Inhibition of human 20S immunoproteasome beta 1 subunit caspase-like activity using fluorogenic peptide Ac-nLPnLD-AMC as substrate in presence of PA28alpha incubated for 1 to 2 hrs by fluorescence microplate reader assay
T3 sequence (P28065 whole entry): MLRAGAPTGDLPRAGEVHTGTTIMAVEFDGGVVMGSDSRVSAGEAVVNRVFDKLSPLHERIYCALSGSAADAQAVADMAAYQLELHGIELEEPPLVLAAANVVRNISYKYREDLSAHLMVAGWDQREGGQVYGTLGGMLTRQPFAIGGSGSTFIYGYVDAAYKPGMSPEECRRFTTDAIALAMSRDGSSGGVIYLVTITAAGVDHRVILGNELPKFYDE

[8] = biological target: T4, Proteasome subunit beta type-8 (Homo sapiens) (UniProt P28062); assay: Inhibition of human 20S immunoproteasome beta 5 subunit assessed as inhibition of BMV037 probe labeling at 1 to 10 uM incubated for 1 hr by SDS-PAGE analysis; details: dose 1-10 µM
T4 sequence (whole entry): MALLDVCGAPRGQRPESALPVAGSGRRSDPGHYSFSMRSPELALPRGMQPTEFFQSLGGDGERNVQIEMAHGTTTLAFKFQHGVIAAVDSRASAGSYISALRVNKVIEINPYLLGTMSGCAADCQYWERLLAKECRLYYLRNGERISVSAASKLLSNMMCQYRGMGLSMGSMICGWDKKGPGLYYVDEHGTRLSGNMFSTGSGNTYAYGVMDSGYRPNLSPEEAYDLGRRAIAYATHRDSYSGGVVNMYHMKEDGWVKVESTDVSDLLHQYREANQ
Method in brief: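 Purified human immuno-20S (20 nM) was incubated with compound at 37°C for 1 h, then labelled with 10 µM BMV037 at 37°C for 2 h. Samples were run on 4-12% Bis-Tris gel with MES buffer, and active subunits were visualised by Cy5 fluorescence.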

[9] = system: Plasmodium falciparum; assay: Antiplasmodial activity against DHA-resistant and sorbitol synchronized ring stage forms of Plasmodium falciparum Cam3.II^R539T expressing K13 mutant assessed as reduction in parasitemia incubated for 3 hrs by pulse exposure based Syto-61 staining dye based flow cytometry analysis; assay type: functional; details: read-out: LD50 (the source's name)
Method in brief: (§1)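 Tightly synchronized early-ring parasites (1-3 h post-invasion) exposed to compound for 3 h, then viability assessed in the next cycle. Cells stained with 2 µM Syto-61 and parasitemia read by flow cytometry, normalized to untreated and kill controls (2 µM DHA, 48-72 h). Mean ± SEM of three independent experiments.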

[10] = system: Plasmodium falciparum; assay: Antiplasmodial activity against sorbitol synchronized ring stage Plasmodium falciparum 3D7 assessed as reduction in parasitemia incubated for 72 hrs by Syto-61 staining dye based flow cytometry analysis; assay type: functional; details: read-out: LD50 (the source's name)
Method in brief: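 Sorbitol-treated ring-stage parasites in O+ human erythrocytes were incubated with compound for 72 h, and viability was read in the second cycle. Read-out was Syto-61 (2 µM) flow cytometry of parasitemia, normalized to untreated and 2 µM DHA-killed controls. Mean ± SEM of three independent experiments.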

[11] = biological target: T5, Proteasome subunit beta type-8 (Homo sapiens, UniProt P28062); assay: Inhibition of human 20S immunoproteasome beta 5 subunit chymotrypsin-like activity using fluorogenic peptide Ac-WLA-AMC as substrate in presence of PA28alpha incubated for 1 to 2 hrs by fluorescence microplate reader assay
T5 sequence (P28062 whole entry): T4 sequence (whole entry)

[12] = biological target: T6, Proteasome subunit beta type-7 (Homo sapiens, UniProt Q99436); assay: Inhibition of human 20S constitutive proteasome beta 2 subunit trypsin-like activity using fluorogenic peptide Ac-WLR-AMC as substrate in presence of PA28alpha incubated for 1 to 2 hrs by fluorescence microplate reader assay
T6 sequence (Q99436 whole entry): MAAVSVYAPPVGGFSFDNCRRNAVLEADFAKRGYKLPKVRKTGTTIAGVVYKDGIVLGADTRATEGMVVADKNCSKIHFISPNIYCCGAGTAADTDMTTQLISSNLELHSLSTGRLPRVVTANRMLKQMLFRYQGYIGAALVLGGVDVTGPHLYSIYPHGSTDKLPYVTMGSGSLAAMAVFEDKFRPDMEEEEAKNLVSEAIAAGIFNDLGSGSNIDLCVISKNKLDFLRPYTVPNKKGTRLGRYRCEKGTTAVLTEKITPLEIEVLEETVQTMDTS

[13] = system: Plasmodium falciparum; assay: Antiplasmodial activity against DHA-sensitive and sorbitol synchronized ring stage forms of Plasmodium falciparum Cam3.II^rev expressing K13 wild-type genotype assessed as reduction in parasitemia incubated for 3 hrs by pulse exposure based Syto-61 staining dye based flow cytometry analysis; assay type: functional; details: read-out: LD50 (the source's name); method in brief: as §1
[14] = system: Plasmodium falciparum 3D7; assay: Inhibition of 20S proteasome beta 5 subunit in bortezomib-resistant Plasmodium falciparum 3D7 assessed as inhibition of BMV037 probe labeling at 1 to 10 uM incubated for 1 hr by SDS-PAGE analysis; details: dose 1-10 µM

Row | SMILES | IC50 [1] | IC50 [2] | IC50 [3] | selectivity ratio [4] | IC50 [5] | IC50 [6] | IC50 [7] | inhibition [8] | LC50 [9] | LC50 [10] | IC50 [11] | IC50 [12] | LC50 [13] | inhibition [14]
1 | CC(=O)N1CCC[C@@H]1C(=O)N[C@@H](C)C(=O)N[C@@H](Cc1ccccc1)B(O)O | 3190 nM | 1500 nM | > 10000 nM | 56 | 220 nM | 3400 nM | 8 nM | Active | 820 nM | 120 nM | 28 nM | > 10000 nM | 900 nM | Active
2 | Cc1ccc(S(=O)(=O)N[C@@H](CC(=O)NCC(C)(C)C)C(=O)N[C@@H](Cc2ccccc2)C(=O)N[C@@H](CC(C)C)B(O)O)cc1 | 1780 nM | 16 nM | 70 nM | 4 | 9 nM | 1600 nM | 29 nM | Active | 190 nM | 65 nM | 5 nM | 440 nM | 210 nM | Active
3 | CC(C)C[C@H](NC(=O)[C@H](Cc1ccccc1)NC(=O)Cc1ccc(O)cc1)B(O)O | 600 nM | 10 nM | 60 nM | 0.7 | 1.4 nM | 52 nM | 5 nM | Active | 160 nM | 61 nM | 1.3 nM | 680 nM | 180 nM | inactive
